# According to publication PMC11704051 (Nature Communications, 2025):
# Where “and” joins values, the source holds several entries; their conditions need not be identical. Equal entries are not always repeated.
# Experiments:
# [1] = test system: MTAP-deleted urothelial cancer and lung cancer; details: cited from earlier work
# [2] = test system: mouse; details: mouse GLP toxicology study, non-tolerated doses; cited from earlier work
# [3] = test system: MTAP-null tumors; details: cited from earlier work
# [4] = test system: SDMA residues; assay: SDMA by IHC; type: in vivo, human; details: NSCLC patient, 50 mg QD
# Summary of the method: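 Paired core-needle biopsies (archival or fresh) were taken at screening/baseline and at the end of cycle 1. Tissue was fixed in 10% […] buffered formalin and paraffin-embedded. H&E confirmed tumour content, and SDMA in tumour cells was scored by IHC as an H-score. Paired comparison used a two-sided Wilcoxon matched-pairs test.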
# [5] = test system: methionine; assay: Plasma methionine concentration; type: in vivo, human; details: steady state (C1D15)
# [6] = Plasma pharmacokinetics of AG-270/S095033; type: in vivo, human
# [7] = test system: OATP1B1; details: known potential; cited from earlier work
# [8] = test system: UGT1A1; details: known potential; cited from earlier work
# [9] = test system: SAM; assay: Plasma SAM concentration; type: in vivo, human
# Summary of the method: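 Plasma SAM was quantified by LC-MS/MS. Baseline blood was drawn twice at screening and before the single oral dose on C0D-3. At steady state (C1D15) sampling was pre-dose and 0.5, 1, 2, 3, 4, 6, 8 and 24 h post-dose, with daily oral dosing at 50–400 mg QD or 200 mg BID. The read-out was percent change from baseline.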
# [10] = test system: MTAP-deleted cancer cell lines; details: multiple MTAP-deleted cancer cell lines; cited from earlier work
# [11] = test system: patients with advanced malignancies; assay: Phase 1 trial: safety and tolerability; type: in vivo, human; details: for DLT: cycle 1; for Patients with any TRAE / TRAE Anemia / TRAE Blood bilirubin increased/hyperbilirubinemia / TRAE Diarrhea / TRAE Fatigue / TRAE Nausea / TRAE Rash (rash, rash macular, rash maculo-popular) / TRAE Thrombocytopenia /platelet count decrease: n = 40
# Summary of the method: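 Monitoring covered AEs graded by NCI-CTCAE v4.03, SAEs, laboratory values, clinical examinations, vital signs, ECOG status, ophthalmology and ECG. DLTs were assessed over cycle 1 (28 days) of oral single-agent dosing (50–400 mg QD, 200 mg BID). Escalation used a two-parameter BLRM with EWOC: reference 650 mg total daily dose, target DLT interval [0.16, 0.33], <25% chance of excessive toxicity, increments ≤100%.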
# [12] = test system: advanced solid tumors with homozygous deletion of CDKN2A/MTAP and/or loss of MTAP protein; assay: Phase 1 trial: antitumor activity by RECIST v1.1, treatment duration; type: in vivo, human
# Summary of the method: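 Adults with advanced solid tumour or lymphoma (homozygous CDKN2A and/or MTAP deletion by local FISH or sequencing, and/or central MTAP IHC with ≤20% positive tumour cells) took test compound orally on an empty stomach. Dosing was 50–400 mg QD or 200 mg BID: a single dose on C0D-3, then daily from C1D1 in 28-day cycles until progression or toxicity. Local investigators scored response by RECIST v1.1 (Lugano for lymphoma).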
# [13] = monotherapy expansion, MTAP-deleted urothelial cancer and lung cancer
smiles,measurement,setting,value
Nc1nc(=O)n(-c2ccccc2Cl)c2nc(C(F)(F)F)ccc12 [IDE397],Patients achieving a PR,"[1]; Phase 2 expansion, squamous NSCLC and bladder cancer",two out of eight patients
same,Disease control rate,[1]; [13],~ 94%
same,Overall response rate,[1]; [13],~ 39%
same,ctDNA molecular response rate,[1]; [13],~ 81%
COc1ccc(-c2c(Nc3ccccn3)[nH]c3c(C4=CCCCC4)c(-c4ccccc4)nn3c2=O)cc1 [AG-270/S095033],Retinal finding,[2],non-reversible retinal atrophy at non-tolerated doses
same,Effect on SAM levels,[3]; mice bearing MTAP-null tumors,reduce the levels of SAM in both plasma and tumor tissue
same,Effect on tumor growth,[3]; mice bearing MTAP-null tumors,inhibit tumor growth in a dose- and drug exposure-dependent manner
same,Reduction in plasma SAM concentration associated with maximum tumor growth inhibition,[3]; preclinical models,60–80%
same,SDMA reduction after 1 cycle of treatment,[4],39%
same,Change in plasma methionine concentrations,[5],increases in methionine concentrations in a drug exposure-dependent manner up to 200 mg QD
same,Increase of plasma concentrations with dose,[6]; 50 mg to 200 mg,dose-proportional manner from 50 mg to 200 mg
same,Exposure relative to dose,[6]; 400 mg QD,less than dose proportional
same,Cmax,"[6]; human, plasma, oral, Geometric mean Cmax, range across the dosing cohorts, C1D15",1710 to 13600 ng/mL
same,half-life,"[6]; human, plasma, oral, Geometric mean accumulation-based (effective) half-life (T½eff), range, C1D15, 50 to 200 mg QD and 200 mg BID",43 to 99 h
same,Tmax,"[6]; human, plasma, oral, Median Tmax, range across the dosing cohorts, C1D15",1 to 6 h
same,half-life,"[6]; human, plasma, oral, Median terminal half-life (t½), range across the tested doses",16 to 38 h
same,Time at which steady-state was achieved (mean plasma trough concentrations),[6]; most of the cohorts,≤ 15 days
same,Inhibition of hepatocyte transporter OATP1B1,[7],inhibit
same,Inhibition of UGT1A1,[8],inhibit
same,Mean reduction from baseline plasma SAM concentration,"[9]; C1D15, 400 mg QD",~ 54%
same,"Decrease of plasma SAM concentration from baseline, range across doses","[9]; C1D15, 50–200 mg QD and 200 mg BID",65–70%
same,Effect on cell proliferation,[10],robust decrease in cell proliferation
same,Patients with dose-limiting ≥grade 3 / acute liver injury,[11]; 200 mg BID,two patients
same,Severity of thrombocytopenia,[11]; 200 mg BID,Higher grade thrombocytopenia
same,DLT,[11]; 1 patient at 100 mg QD,Grade 2 hypersensitivity reaction
same,DLT,[11]; 1 patient at 150 mg QD,Grade 3 hyperbilirubinemia and Grade 3 maculo-papular rash
same,DLT,[11]; 1 patient at 200 mg QD,Grade 3 neutrophil count decreased
same,Patients who experienced a TEAE of Grade ≥3,[11]; 40 patients,67.5%
same,Patients with AEs leading to permanent treatment discontinuation,[11]; 40 patients,5.0%
same,Patients with TRAEs of Grade ≥3,[11]; 40 patients,17.5%
same,Patients with at least one DLT during cycle 1,[11]; 40 patients,10%
same,Patients with fatal SAEs (none related to treatment),[11]; 40 patients,5.0%
same,Patients with serious adverse events (SAEs) regardless of relationship,[11]; 40 patients,57.5%
same,Patients with worst post-baseline ECOG score of 2,[11]; 40 patients,20.0%
same,Patients with worst post-baseline ECOG score of 3,[11]; 40 patients,2.5%
same,SAE abdominal pain,[11]; 40 patients,5.0%
same,SAE liver injury,[11]; 40 patients,5.0%
same,SAE pancreatitis,[11]; 40 patients,5.0%
same,SAE sepsis,[11]; 40 patients,5.0%
same,SAE tumor pain,[11]; 40 patients,5.0%
same,TEAE non-serious blurred vision (not related to treatment),[11]; 40 patients,5%
same,TEAE non-serious supraventricular tachycardia,[11]; 40 patients,2.5%
same,TEAE non-serious tachycardia,[11]; 40 patients,5%
same,TEAE optic disc hemorrhage (not related to treatment),[11]; 40 patients,2.5%
same,TEAE retinal hemorrhage (not related to treatment),[11]; 40 patients,2.5%
same,TEAE serious atrial fibrillation,[11]; 40 patients,2.5%
same,TEAE serious electrocardiogram T wave inversion,[11]; 40 patients,2.5%
same,TEAE serious sinus tachycardia,[11]; 40 patients,2.5%
same,"TRAE blood bilirubin increase, any grade",[11]; 40 patients,15%
same,"TRAE hyperbilirubinemia, any grade",[11]; 40 patients,12.5%
same,"TRAE thrombocytopenia, any grade",[11]; 40 patients,10%
same,Patients with any TRAE,[11]; All Grades,28 n (%) and 28 (70.0) n (%)
same,TRAE Anemia,[11]; All Grades,4 n (%) and 4 (10.0) n (%)
same,TRAE Blood bilirubin increased/hyperbilirubinemia,[11]; All Grades,10 n (%) and 10 (25.0) n (%)
same,TRAE Diarrhea,[11]; All Grades,3 (7.5) n (%)
same,TRAE Fatigue,[11]; All Grades,10 n (%) and 10 (25.0) n (%)
same,TRAE Nausea,[11]; All Grades,3 (7.5) n (%)
same,"TRAE Rash (rash, rash macular, rash maculo-popular)",[11]; All Grades,6 (15.0) n (%)
same,TRAE Thrombocytopenia /platelet count decrease,[11]; All Grades,7 (17.5) n (%)
same,Patients with any TRAE,[11]; Grade 1,10 (25.0) n (%)
same,TRAE Anemia,[11]; Grade 1,1 (2.5) n (%)
same,TRAE Blood bilirubin increased/hyperbilirubinemia,[11]; Grade 1,1 (2.5) n (%)
same,TRAE Diarrhea,[11]; Grade 1,2 (5.0) n (%)
same,TRAE Fatigue,[11]; Grade 1,3 (7.5) n (%)
same,TRAE Nausea,[11]; Grade 1,3 (7.5) n (%)
same,"TRAE Rash (rash, rash macular, rash maculo-popular)",[11]; Grade 1,3 (7.5) n (%)
same,TRAE Thrombocytopenia /platelet count decrease,[11]; Grade 1,2 (5.0) n (%)
same,Patients with any TRAE,[11]; Grade 2,11 (27.5) n (%)
same,TRAE Anemia,[11]; Grade 2,2 (5.0) n (%)
same,TRAE Blood bilirubin increased/hyperbilirubinemia,[11]; Grade 2,6 (15.0) n (%)
same,TRAE Diarrhea,[11]; Grade 2,1 (2.5) n (%)
same,TRAE Fatigue,[11]; Grade 2,7 (17.5) n (%)
same,TRAE Nausea,[11]; Grade 2,0 n (%)
same,"TRAE Rash (rash, rash macular, rash maculo-popular)",[11]; Grade 2,1 (2.5) n (%)
same,TRAE Thrombocytopenia /platelet count decrease,[11]; Grade 2,2 (5.0) n (%)
same,Patients with any TRAE,[11]; Grade 3,6 (15.0) n (%)
same,TRAE Anemia,[11]; Grade 3,1 (2.5) n (%)
same,TRAE Blood bilirubin increased/hyperbilirubinemia,[11]; Grade 3,4 (10.0) n (%)
same,TRAE Diarrhea,[11]; Grade 3,0 n (%)
same,TRAE Fatigue,[11]; Grade 3,0 n (%)
same,TRAE Nausea,[11]; Grade 3,0 n (%)
same,"TRAE Rash (rash, rash macular, rash maculo-popular)",[11]; Grade 3,2 (5.0) n (%)
same,TRAE Thrombocytopenia /platelet count decrease,[11]; Grade 3,3 (7.5) n (%)
same,Patients with any TRAE,[11]; Grade 4,1 (2.5) n (%)
same,TRAE Anemia,[11]; Grade 4,0 n (%)
same,TRAE Blood bilirubin increased/hyperbilirubinemia,[11]; Grade 4,0 n (%)
same,TRAE Diarrhea,[11]; Grade 4,0 n (%)
same,TRAE Fatigue,[11]; Grade 4,0 n (%)
same,TRAE Nausea,[11]; Grade 4,0 n (%)
same,"TRAE Rash (rash, rash macular, rash maculo-popular)",[11]; Grade 4,0 n (%)
same,TRAE Thrombocytopenia /platelet count decrease,[11]; Grade 4,0 n (%)
same,Treatment-related increases in transaminases,[11]; between the 100 mg and 400 mg dose levels,Low grade (Grade 1–2)
same,Severity of thrombocytopenia,[11]; doses between 100 and 200 mg QD,largely Grade 1–2
same,Effect on ECG parameters,[11]; in vivo,no discernable effect
same,Time to resolution of erythematous rashes after stopping treatment,[11]; in vivo,≤ 1 week
same,Patients with PR interval >200 ms,[11]; maximum post-baseline value,10.0%
same,Patients with QRS duration >120 ms,[11]; maximum post-baseline value,7.5%
same,Patients with QT/QTc interval >450 ms,[11]; maximum post-baseline value,15.0%
same,Patients with QT/QTc interval increase from baseline >30 ms,[11]; maximum post-baseline value,10.0%
same,Patients with any TEAE,[11]; n=40,40 N (%)
same,TEAE Blood bilirubin increased,[11]; n=40,9 N (%)
same,TEAE Decreased appetite,[11]; n=40,8 N (%)
same,TEAE Diarrhoea,[11]; n=40,8 N (%)
same,TEAE Dyspnoea,[11]; n=40,8 N (%)
same,TEAE Fatigue,[11]; n=40,17 N (%)
same,TEAE Nausea,[11]; n=40,13 N (%)
same,≥ Grade 3 TEAE Bilirubin increased,[11]; n=40,4 N (%)
same,Treatment-related clinically significant retinopathy,[11]; ophthalmologic examinations at screening and during treatment,No treatment-related events of clinically significant retinopathy were reported
same,Maximum tolerated dose (MTD),"[11]; oral, 28-day cycles",200 mg QD
same,Increases in unconjugated bilirubin,"[11]; patients, across doses","Asymptomatic, exposure-dependent and reversible increases in unconjugated bilirubin were observed starting at 100 mg QD"
same,Patients with SD for 4 months or longer,[12]; 40 patients,12.5%
same,Disease control rate (CR+PR+SD≥16 weeks),"[12]; 40 patients, 95%–CI 7.3, 32.8",17.5%
same,BOR Not evaluable (NE),[12]; Total (n=40),7 n (%)
same,BOR Partial response (PR),[12]; Total (n=40),2 n (%)
same,Duration of partial response,"[12]; patient, sex cord stromal cell cancer, 100 mg QD",28 months
